# Laboratory results: PMC5280578 (Journal of neurosurgery, 2016)
# Where “and” joins values, the source holds several entries; their conditions need not be identical. Identical values can stand only once. Like-named read-outs stand apart in the source and are kept apart here.
# Experiments:
# U87-MG cells [1] = details: in vitro; cited from earlier work
# GBM flank xenografts = details: ISA27 alone; cited from earlier work
# [2] = rats; administration for 10 days; effects reversible; cited from earlier work
# [3] = monkeys; administration for 10 days; effects reversible; cited from earlier work
# U87-MG flank xenografts = assay: Efficacy in ectopic U87-MG flank xenografts; assay type: in vivo, NSG mice; details: 5 mg/kg TMZ, 100 mg/kg nutlin3; 2 treatment cycles
# In short: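 NSG mice received 4 × 10^6 U87-MG cells in the right flank. At approximately 150 mm3, tumor-bearing mice were randomized into cohorts of 6–8. Dosing was oral: vehicle, 5 mg/kg TMZ, 100 mg/kg racemic nutlin3, or the combination, for 2 treatment cycles. Caliper measurements were taken twice weekly, and volume = (α2 × β)/2 (α shorter, β longer dimension). Data are mean ± SEM.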
# [4] = tested on: GBM10 intracranial tumors; assay: Survival in orthotopic intracranial GBM10 xenograft model; assay type: in vivo, NSG mice
# [5] = assay type: in vivo, NSG mice; details: peripheral blood, three cycles
# U87-MG cells [6] = assay: Western blot analysis of target proteins and cell cycle markers; assay type: cell-based, human
# In short: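 U87-MG cells were treated with vehicle, 25 μM TMZ, 5 μM nutlin3a, or the combination for 24 h or 72 h. RIPA lysates were resolved on 4–20% SDS-PAGE and transferred to nitrocellulose. Primary antibodies were used at 1:1000 and HRP secondaries at 1:5000, with chemiluminescent film detection. Densitometry was normalized to loading control and expressed relative to vehicle. Six independent experiments at 24 h; two at 72 h.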
# GBM10 flank tumors = assay: Western blot analysis of GBM10 flank tumor lysates; assay type: in vivo, NSG mice; details: 66 mg/kg TMZ, 100 mg/kg nutlin3a, 3 consecutive days; for MDM2 and p53 levels in tumors: 2 hours after last dose
# In short: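 NSG mice received 5 × 10^6 GBM10 cells in the right flank. At approximately 200 mm3, mice were dosed orally for 3 consecutive days with vehicle, 66 mg/kg TMZ, 100 mg/kg nutlin3a (methylcellulose/Tween 80), or the combination. Tumors were harvested 2 h after the last dose. Lysates were made in RIPA buffer with protease/phosphatase inhibitors, run on 4–20% SDS-PAGE, and transferred to nitrocellulose. Detection was by HRP-chemiluminescence, with densitometry normalized to loading control.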
# [7] = Pharmacokinetic analysis of nutlin3 in NSG mice; assay type: in vivo
# In short: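 Racemic nutlin3 was given orally to NSG mice. Plasma was collected, flash-frozen and kept at −80°C. Drug was recovered by liquid-liquid extraction and quantified by HPLC-MS/MS (API 4000) to derive pharmacokinetic parameters.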
# [8] = Nutlin3 concentration in U87-MG flank xenografts; assay type: in vivo, NSG mice; details: 4 hours postadministration
# In short: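 Tumors from NSG mice bearing U87-MG flank xenografts were collected 4 h after oral nutlin3 dosing. A vehicle-treated tumor served as background control. Samples were flash-frozen and stored at −80°C. Nutlin3 was recovered by liquid-liquid extraction and quantified by HPLC-MS/MS (API 4000), with caylin as internal standard. Two tumor samples were analyzed.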
# [9] = Dose-response curves of nutlin enantiomers; details: nutlin3a vs nutlin3b; data not shown
# [10] = Nutlin3a concentrations in normal brain and intracranial tumor tissue; assay type: in vivo, NSG mice; details: 100 mg/kg nutlin3a; 4 hours
# In short: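 NSG mice carried GBM10, GBM43 or SK28 melanoma cells implanted stereotactically in the right cerebral hemisphere. At 21 days post-implantation, mice received 100 mg/kg nutlin3a orally; tumor-free mice were dosed likewise. After 4 h, plasma and brains were collected and the tumor area was excised. Samples were frozen at −80°C, extracted by liquid-liquid extraction, and assayed by HPLC-MS/MS. Each point is one mouse.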
# GBM10 cells [11] = assay: Wound-healing assay; assay type: cell-based, human; details: 25 μM TMZ, 10 μM nutlin3a; 12 hours
# In short: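 GBM10 monolayers at 80–90% confluence were scratched with a pipette tip. Debris was washed off with medium, cells were rinsed in serum-free DMEM, and the gap was photographed at hour 0. Cells were then cultured in DMEM with 10% FBS containing vehicle, 25 μM TMZ, 10 μM nutlin3a, or the combination for 12 h. The marked gap was imaged every 2 h and its width measured. Three repeats.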
# GBM10 cells [12] = assay: Matrigel invasion assay; assay type: cell-based, human; details: 25 μM TMZ, 10 μM nutlin3a; 8 hours
# U87-MG cells [13] = assay: Apoptosis assay; assay type: cell-based, human; details: 25 μM TMZ, 1.25 or 5 μM nutlin3a; Day 5 posttreatment
# In short: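 U87-MG cells were treated with vehicle, 25 μM TMZ, 1.25 or 5 μM nutlin3a (DMSO stock diluted in medium), or TMZ/nutlin3a combinations. TMZ was dissolved in PBS or medium and used immediately. On Day 5 post-treatment, cells were stained with Annexin V-FITC and 7-AAD. Early apoptotic and late apoptotic/necrotic fractions were quantified by flow cytometry.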
# GBM10 cells [14] = assay: Western blot analysis of target proteins and cell cycle markers; assay type: cell-based, human
# In short: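 Cultured GBM10 cells were treated with vehicle, 25 μM TMZ, 10 μM nutlin3a, or the combination for 72 h (cell-cycle markers). A second set received 200 μM TMZ plus 2 μM nutlin3a for 24, 48 or 72 h. RIPA lysates were run on 4–20% SDS-PAGE and transferred to nitrocellulose. Primary antibodies were used at 1:1000 and HRP secondaries at 1:5000, with chemiluminescent detection. Densitometry was normalized to loading control relative to vehicle (24 h: 3 independent experiments).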
# [15] = murine bone marrow; cited from earlier work
# [16] = 25 μM TMZ, 5 μM nutlin3a, 24 hours
smiles,measurement,setting,value
O=C1[C@@H]2CS[C@@]3(C(=O)Nc4ccccc43)N2C(=O)N1Cc1ccc(Cl)cc1 [ISA27],Interaction with TMZ to kill U87-MG cells,U87-MG cells [1],synergized
same,Growth of GBM flank xenografts,GBM flank xenografts,inhibited growth
CCOc1cc(C(C)(C)C)ccc1C1=N[C@@](C)(c2ccc(Cl)cc2)[C@@](C)(c2ccc(Cl)cc2)N1C(=O)N1CCN(CCCS(C)(=O)=O)CC1 [RG7112],Platelet production,[2],decreased platelet production
same,Platelet production,[3],decreased platelet production
"Cn1nnc2c(C(N)=O)ncn2c1=O [TMZ, temozolomide]",Tumor growth / tumor volume compared with vehicle,U87-MG flank xenografts,significant decrease in tumor volume
same,Survival compared with vehicle or nutlin3a,"[4]; 66 mg/kg TMZ once daily, 100 mg/kg nutlin3a, 2 cycles, p < 0.05",significantly increased
same,Increase in survival compared with vehicle-treated mice,[4]; three 5-day cycles,approximately 13%
same,White and red blood cell counts compared with vehicle-treated mice,[5]; Day 30 and Day 43,significant decrease
same,Platelets,[5]; Day 30 only,significantly decreased
same,"Levels of total p53, p53 (S15) and MDM2",U87-MG cells [6]; [16],increased
same,APE1 level,U87-MG cells [6]; 72 hours,decreased
same,p53 (S15) levels in tumors,GBM10 flank tumors,increased
same,MDM2 and p53 levels in tumors,GBM10 flank tumors,increased
COc1ccc(C2=N[C@@H](c3ccc(Cl)cc3)[C@@H](c3ccc(Cl)cc3)N2C(=O)N2CCNC(=O)C2)c(OC(C)C)c1 [nutlin3],Cmax,"[7]; NSG, mouse, in vivo, po",20400 ng/mL and 37 µM
same,Tmax,"[7]; NSG, mouse, in vivo, po",1 h
same,Vd/F,"[7]; NSG, mouse, in vivo, po",0.113 L
same,half-life,"[7]; NSG, mouse, in vivo, po",4.5 h
same,Cl/F,"[7]; racemic nutlin3, NSG mice",0.29 mL/min
same,Nutlin3 in U87-MG flank xenografts,[8],detected
same,Tumor growth / tumor volume compared with vehicle,U87-MG flank xenografts,significantly slowed tumor growth
COc1ccc(C2=N[C@@H](c3ccc(Cl)cc3)[C@@H](c3ccc(Cl)cc3)N2C(=O)N2CCNC(=O)C2)c(OC(C)C)c1 [nutlin3a],Relative potency of enantiomers,[9],more potent enantiomer
same,Nutlin3a levels in brain tumor tissues versus normal brain tissue,[10],higher levels
same,"Survival of mice with intracranial GBM tumors, single agent","[4]; 100 mg/kg nutlin3a twice daily, 2 consecutive 5-day cycles",did not increase survival
same,GBM10 migration,GBM10 cells [11],significantly inhibited
same,GBM10 invasion,GBM10 cells [12],significantly inhibited
same,Early and late apoptotic/necrotic cells compared with control or TMZ alone,U87-MG cells [13],significant increases
same,"Cell cycle arrest by cell cycle–specific markers (pRb S780, pHH3, TopoIIα)","U87-MG cells [6]; 5 μM nutlin3a, 25 μM TMZ, 72 hours",arrested in G0/G1
same,"Levels of total p53, p53 (S15) and MDM2",U87-MG cells [6]; [16],increased
same,p21 levels,U87-MG cells [6]; [16],increased
same,APE1 level,U87-MG cells [6]; 72 hours,decreased
same,"Cell cycle arrest by cell cycle–specific markers (pRb S780, pHH3, TopoIIα)","GBM10 cells [14]; 10 μM nutlin3a, 25 μM TMZ, 72 hours",arrested in G0/G1
same,MDM2 and p21 levels,"GBM10 cells [14]; 200 μM TMZ, 2 μM nutlin3a, 24 hours",significantly increased
same,MDM2 and p53 levels in tumors,GBM10 flank tumors,increased
same,Nutlin3a detected in bone marrow,[15],low levels
